Here are results for 167 variants from the RNAGym collection of RNA variant scans (doi:10.1126/science.aae0568).

Fewer inactive variants are shown than the library holds.

First the molecules themselves.
B1: tRNA (parent)
chain: GUUCCGUUGGCGUAAUGGUAACGCGUCUCCCUCCUAAGGAGAAGACUGCGGGUUCGAGUCCCGUACGGAACG

In this data set the parent is B1. The data set can be described thus: yeast fitness relative to wild type (ratio to wild type); higher = fitter; tRNA-Arg(CCU), competitive growth, 37 C, YPD. A digest of the protocol: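 Genotype frequency changes were the basis for Darwinian fitness relative to wild type. The frequencies came from 100-nucleotide paired-end sequencing of gene amplicons from the start population and each end population of pooled yeast strains with tRNA-Arg(CCU) gene variants at the native locus. Competition ran in YPD at 37°C for 24 hours in six replicates, genotypes needed ≥ 100 starting reads, and estimates < 0.5 were set to 0.5.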
Turning to C5A C30G, the yeast fitness turned out to be 0.608. Next, U32G A70C: 0.787.

Turning to G23C C24G G50A A57G, the yeast fitness was at most 0.5.

Regarding C5A C33G A40G, the yeast fitness came to 0.521. On to U28C C62G, for which the yeast fitness amounted to 0.724. Next, U26C A65U: 0.896; U16A C24U C34G G38C: at most 0.5; C5A A15U U64C: 0.615.

On to U8G C27U C62G, for which the yeast fitness is at most 0.5. Next, G41A C55A U59A: 0.613; G17A C34U G38A: 0.581. In the case of C34G A57G A65G C66U it was 0.58. In the case of G6A A21C U47A G58A A65C it was at most 0.5; in that of A20U C62U, 1.02; in that of A40C U53A, 0.599. As to C30U A36C G67U, the yeast fitness was 0.639. Regarding U13G A20C C55U A69U, the yeast fitness turned out to be 0.565. As to U16G G44A G56A, the yeast fitness came out at 0.663.

C29U A42U C61U C66A: the yeast fitness was at most 0.5. As to U7A G23A C29A C61U, the yeast fitness was found to be 0.573. For the variant U8C G23A C30G, the yeast fitness is at most 0.5. In the case of C24G A69G it was 0.503; in that of A37U A42U C66A A69C, 0.572; in that of C11U C61A C62U G63C A70U, at most 0.5. Regarding G23C C61A, the yeast fitness was at most 0.5. In the case of G17U A45U C55U A70C it was at most 0.5.

In the case of U19C C27G C31G G39C A57C, the yeast fitness is at most 0.5.

Consider C4G C22G A45C C55U, for which the yeast fitness is at most 0.5. Consider C5G C24U C61A A70C, for which the yeast fitness is at most 0.5. In the case of C33G A69C A70U it was 0.611.

Consider U2C A45U C46G G58C U59C A65G C66G, for which the yeast fitness stood at 0.628. For the variant C5G G18C C61U A65C, the yeast fitness was at most 0.5.

As for G39A C49G, the yeast fitness came to 0.66.

Turning to A36C C49U C55U C62G G68C, the yeast fitness was at most 0.5.

For U19C G51A, the yeast fitness is 0.681. As to G9A C46G C61A, the yeast fitness was at most 0.5. In the case of G17C C22U U32C C46U it was at most 0.5; in that of U3G C4U U35A G58A G67U, at most 0.5. Consider C33G U47A U64G, for which the yeast fitness worked out at 0.77.

As for U35G A40G A57G, the yeast fitness stood at 0.548. Next, U3A C31G C66U: 0.641; G6A G10C G63A: at most 0.5. For the variant C11G C34G A65U, the yeast fitness was at most 0.5. As to C5G U26C A37G C60A, the yeast fitness is at most 0.5. As for C29G G44A A57U, the yeast fitness is 0.553. In the case of A14G G56A G67C it was at most 0.5; in that of G10A C24U C49U, 0.53.

As to A37C G38A C55A A65C, the yeast fitness is at most 0.5. In the case of G25A C61A, the yeast fitness was 0.595. Next, A20U G44C C55A: at most 0.5. Next, G6C A15C A21C C34U A37U C55A U59C C61A C62U: 0.537; U2C U13C G41A: 0.602.

For the variant A14C G50U, the yeast fitness is 0.708. As for U2C U13A G18A A42G, the yeast fitness was at most 0.5. Next, U32C C66G A70U: 0.811. Next, U19C A40C G50A: 0.664; A21U C30G G41A A43C C55A: at most 0.5; A21G C61G U64G: 0.586. Consider U3C C24G A43C G48A G58A G68C, for which the yeast fitness is at most 0.5. G6C U8C G41A A42C G50C A70G: the yeast fitness is at most 0.5. As to U16A G38C, the yeast fitness turned out to be 0.749. In the case of A43U G67A A69U it was 0.548; in that of G10C U13A A14G A20G C22A C24G C62G, at most 0.5; in that of G48C C55U, 0.668.

In the case of C30G G56A A57U, the yeast fitness is at most 0.5. Consider G6A C11U C24U, for which the yeast fitness was at most 0.5. As for G6A G23C C49G G50A U53G A57G, the yeast fitness was at most 0.5.

On to C33A C34U, for which the yeast fitness is at most 0.5. In the case of G9A C27G A43G C66G it was 0.717; in that of C5U C34A C55G, at most 0.5. In the case of C11U C27U C31A U35C C60G A70C it was at most 0.5; in that of U7A C29G A70U, at most 0.5; in that of C5G G17C U47A C55A, 0.516. C24G C27U G51C U64A: the yeast fitness was at most 0.5. In the case of U7C A15U G39A it was 0.623. As for U7C U8A C24G U64C, the yeast fitness is at most 0.5. Next, C33U G56U A65G: at most 0.5; G9A C34G A65U: at most 0.5. As to G6A C11U U13C A70G, the yeast fitness was at most 0.5. For G23U U28G G50A, the yeast fitness was at most 0.5. In the case of U28G C33G G68C it was at most 0.5; in that of G6C A15C A21C C34U A37U A69U, at most 0.5; in that of A43G C62U, 0.877. Consider C31G A36C C46G G51C, for which the yeast fitness worked out at 0.597.

Consider C24G G25A C66U, for which the yeast fitness is 0.561. On to A37U C46G C55A U59C C61A C62U, for which the yeast fitness came to 0.524. Next, G25C C29G G41A C49U A65G C66U: 0.583; G48C C49U A65U A69U: at most 0.5; A43U C61G C62A: 0.581.

Regarding C31U C49U, the yeast fitness came out at 1.04. As to A20C C22G C33A U59C, the yeast fitness is at most 0.5.

With C11G G18A C29U A40G C62U, the yeast fitness is at most 0.5. As for C24G A42G A43U C46U C62U, the yeast fitness was at most 0.5. Take C5G G17C A20C A21U C27U C33G: the yeast fitness was at most 0.5. Next, C4G C60G G68C: 0.622; G10A C24G C34U G63C: at most 0.5; U28A C34U G52A: at most 0.5. With U19A A40G C55G A70G, the yeast fitness was at most 0.5. Consider U16C A20U G25C C60A, for which the yeast fitness is at most 0.5. With G12A A43U G48A C61G A70C, the yeast fitness was at most 0.5. Next, U3A U26C C31U A40C: at most 0.5. On to G12A G63A G67A, for which the yeast fitness was at most 0.5. Next, C30G A37C G38A A40U A45G: at most 0.5. On to C4A G9C C11G A45C A57G, for which the yeast fitness amounted to 0.526.

In the case of A21U G25A G68U, the yeast fitness came to 0.547. In the case of A36G U64A it was 0.796.

C5U U8G: the yeast fitness came out at 0.64. With C5U U8C, the yeast fitness was determined as 1.07. U3G A15G A21U C24U G38A: the yeast fitness stood at 0.571. In the case of C4A A42C it was 0.794. In the case of U8G U32G G38A G56C it was at most 0.5. Next, C31A A36G A57U: 0.539; A21U C29G G58C: 0.502. On to G12C G51C U59G, for which the yeast fitness was at most 0.5. On to U2A C33A C55A G63A, for which the yeast fitness came out at 0.513. Next, A42U G58A C61G A70U: at most 0.5; G58U G63C: 0.586. Regarding U7A G10A C33A A36C, the yeast fitness is at most 0.5. Next, C29G U35A G68C: at most 0.5; C22A C34U U35G C61U: at most 0.5; U8A C31U U59A: at most 0.5.

Regarding U7C C62A, the yeast fitness was 0.786.

Take G39C C55G: the yeast fitness was at most 0.5.

Regarding C5A U35C A57C, the yeast fitness was at most 0.5.

For the variant C5G C27G C34G, the yeast fitness is at most 0.5.

As for C27G C33A A65U, the yeast fitness was at most 0.5.

G50A U54A: the yeast fitness came out at 0.705. With U2G C4A A37U C62G, the yeast fitness is at most 0.5. Next, U26G C33G C34G A40U G68A: at most 0.5.

C5G C24G A45C A70U: the yeast fitness was at most 0.5. In the case of U13C U19G A20G C31U G44A it was at most 0.5; in that of G51A A65U, 0.66; in that of G23A G58C C61U, 0.554. Take C30U A42G: the yeast fitness came out at 0.8.

On to G10C C11G C55G C62U, for which the yeast fitness worked out at 0.62. Next, A15U C27A G56C G63A: at most 0.5; G12A A21G C31A: 0.625; C11U A14U C34U: at most 0.5.

Consider U2G G51A, for which the yeast fitness is 0.805. Consider A15G C30A C49G C55U, for which the yeast fitness was at most 0.5.

In the case of U8G G9U C30A, the yeast fitness was at most 0.5.

Take G9C G12C C31A A40U G67A: the yeast fitness was determined as 0.557. In the case of U2A A40G it was 0.932; in that of G23C A69C, 0.612; in that of C5G A15U G44C G50A U54A, at most 0.5. Next, G12A C24U U64G: at most 0.5; C31A C61G G68C: at most 0.5; C22U G41A A69C: at most 0.5. Take C5G C29U A43C U54G C60G C62U: the yeast fitness is at most 0.5. Next, C29G C31G C46G C55U: at most 0.5; C5G C27G A43G: at most 0.5. In the case of C11U A14G C24G C27U A36G G41A A42C it was at most 0.5; in that of G10A A57U U59C, at most 0.5. Next, C30U C31A U54G: 0.549. With A37G C49G, the yeast fitness is 0.788. For C4U G12C C46U G50A, the yeast fitness was 0.608.

For C29U A42G, the yeast fitness worked out at 0.975.

For the variant U2C G18A C24A U28A U32C A57C G67U, the yeast fitness is at most 0.5.

Take C11A A15G C34G G52C C61U: the yeast fitness is at most 0.5. For the variant C31U A45U C46G, the yeast fitness was determined as 0.94. Next, C5A U16C A42U A57G: at most 0.5. In the case of U32C A37U G44A A70G it was at most 0.5; in that of C4G A14G U26C A36G A37C G51C, at most 0.5. Consider G10A U19A A42G A65C, for which the yeast fitness was at most 0.5. In the case of U8G A20U U53G C66G A70G it was at most 0.5. U2G G23C G58A: the yeast fitness was at most 0.5. In the case of U16C A65U it was 0.965.
